This note sets out measurements from ChEMBL document CHEMBL1157410, “7-aryl 1,5-dihydro-benzo[e][1,4]oxazepin-2-ones and analogs as non-steroidal progesterone receptor antagonists” (Bioorg Med Chem, 2008).

The term IC50 denotes the concentration at which inhibition is half-maximal. The inhibition is the change of the read-out against control, counted positive when it falls.

Active and inactive are the calls of the source. No cut-off for these calls is given here.

The target in test [1] is T1, Estrogen receptor (Homo sapiens) (UniProt P03372).
T1 sequence (whole entry): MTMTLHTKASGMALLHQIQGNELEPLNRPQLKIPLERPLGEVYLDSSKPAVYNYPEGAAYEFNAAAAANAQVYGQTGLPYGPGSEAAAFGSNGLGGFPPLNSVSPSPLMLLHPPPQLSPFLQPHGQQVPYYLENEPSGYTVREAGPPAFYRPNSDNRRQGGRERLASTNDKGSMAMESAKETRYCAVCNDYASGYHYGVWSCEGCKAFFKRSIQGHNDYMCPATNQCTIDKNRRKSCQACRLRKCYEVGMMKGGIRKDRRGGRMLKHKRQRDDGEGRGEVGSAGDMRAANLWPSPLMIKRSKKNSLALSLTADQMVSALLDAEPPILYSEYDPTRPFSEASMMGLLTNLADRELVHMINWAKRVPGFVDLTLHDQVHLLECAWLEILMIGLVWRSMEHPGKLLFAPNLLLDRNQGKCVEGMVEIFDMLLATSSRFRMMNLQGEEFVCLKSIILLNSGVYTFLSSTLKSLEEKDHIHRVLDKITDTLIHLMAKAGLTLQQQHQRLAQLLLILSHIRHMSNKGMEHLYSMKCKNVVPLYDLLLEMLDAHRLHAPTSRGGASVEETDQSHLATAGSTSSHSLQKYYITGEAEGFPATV
Nature of the test: Antagonist activity at cloned estrogen receptor-ligand binding domain expressed in african green monkey COS7 cells by GAL4 luciferase reporter assay upto 10 uM. The format is cell-based. The conditions noted are these: COS-7. The method, boiled down:
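COS-7 cells in phenol red-free DMEM with 10% charcoal/dextran-treated FBS were transfected for 16 h with a GAL4-DBD/receptor-LBD fusion plasmid and a GAL4_UAS (5 copies, E1b TATA) luciferase reporter, 50 ng/well each. Cells were then given compound for 20 h, and luciferase activity was read from cell lysates by luminometer.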
In general terms: Reporter assays use an easily measured gene product as a stand-in for the process of interest.

Test [2] is described as follows: Selectivity for progesterone receptor over glucocorticoid receptor.
The next test has as its system Rattus norvegicus. The test is described as follows: Activity in ovariectomized rat assessed as inhibition of progesterone-induced decidualization at 3 mg/kg, po. On the set-up: scale not given: the % may be the effect or the level left. The format is functional.
The nature of test [3]: Selectivity for progesterone receptor over mineralocorticoid receptor.
The target in test [4] is T2, Mineralocorticoid receptor (Homo sapiens, UniProt P08235).
T2 sequence (P08235 whole entry): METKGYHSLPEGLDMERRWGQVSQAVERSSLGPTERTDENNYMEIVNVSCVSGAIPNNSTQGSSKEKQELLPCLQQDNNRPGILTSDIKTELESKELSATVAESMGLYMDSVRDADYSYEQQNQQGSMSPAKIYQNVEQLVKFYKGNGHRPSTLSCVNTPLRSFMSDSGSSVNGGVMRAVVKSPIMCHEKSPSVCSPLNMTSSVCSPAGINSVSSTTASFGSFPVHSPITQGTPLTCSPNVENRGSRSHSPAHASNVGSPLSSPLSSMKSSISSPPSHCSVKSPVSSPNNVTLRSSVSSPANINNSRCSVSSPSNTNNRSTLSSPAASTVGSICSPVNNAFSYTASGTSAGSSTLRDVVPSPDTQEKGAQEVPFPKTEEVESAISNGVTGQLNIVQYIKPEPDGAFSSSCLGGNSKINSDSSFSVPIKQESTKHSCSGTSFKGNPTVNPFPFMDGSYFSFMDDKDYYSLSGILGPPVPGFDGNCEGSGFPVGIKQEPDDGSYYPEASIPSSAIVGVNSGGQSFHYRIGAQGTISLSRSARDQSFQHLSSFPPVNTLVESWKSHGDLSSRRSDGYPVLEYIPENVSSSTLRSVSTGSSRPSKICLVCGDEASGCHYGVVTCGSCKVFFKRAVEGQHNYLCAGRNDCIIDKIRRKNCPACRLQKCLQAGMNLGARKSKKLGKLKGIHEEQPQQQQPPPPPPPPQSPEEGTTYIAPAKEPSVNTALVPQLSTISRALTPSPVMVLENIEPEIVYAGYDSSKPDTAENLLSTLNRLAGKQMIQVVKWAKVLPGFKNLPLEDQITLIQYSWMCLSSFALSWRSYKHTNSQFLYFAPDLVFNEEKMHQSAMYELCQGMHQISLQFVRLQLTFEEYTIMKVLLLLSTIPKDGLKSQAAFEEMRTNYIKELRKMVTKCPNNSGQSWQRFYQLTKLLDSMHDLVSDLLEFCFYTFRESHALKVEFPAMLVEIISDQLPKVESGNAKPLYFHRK
Nature of the test: (§1) Antagonist activity at cloned mineralocorticoid receptor-ligand binding domain expressed in african green monkey COS7 cells by GAL4 luciferase reporter assay. The format is cell-based, COS-7. The method, boiled down: (§2)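 GAL4 DNA-binding domain fused to receptor ligand-binding domain, one-hybrid format. LBD fusion and GAL4_UAS (5 copies, E1b minimal TATA) luciferase reporter plasmids, 50 ng/well each, transfected 16 h into COS-7 cells. Cells grown in phenol red-free DMEM with 10% charcoal/dextran-treated FBS. Compound exposure 20 h, then luciferase read on lysates. Mean of at least duplicate determinations.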

The target in test [5] is T3, Mineralocorticoid receptor (Homo sapiens) (UniProt P08235).
T3 sequence (whole entry): T2 sequence (P08235 whole entry)
Described as §1. The format is cell-based. The conditions noted are these: COS-7; concentration not given here. The method, boiled down:
as §2

The nature of test [6]: Selectivity for progesterone receptor over estrogen receptor.
Test [7] in a line: Selectivity for progesterone receptor over androgen receptor.

`CC1(C)OCC(=O)Nc2ccc(-c3cc(F)cc(C#N)c3)cc21`: the outcome in test [1] was inactive. Further, the Selectivity ratio in test [2], in test [3], in test [6] and in test [7] was over 100 each time. Moreover, the Activity with Rattus norvegicus was 50%. The compound also displayed an IC50 in test [4] of over 3 µM. In test [5], this compound displayed an inhibition of 32%.

In the case of `CCC1(c2ccco2)OCC(=O)Nc2ccc(-c3cc(F)cc(C#N)c3)cc21` (centres undefined), the outcome in test [1] was inactive. Also, the Activity in the test with Rattus norvegicus came out at 50%. Moreover, the IC50 in test [4] is over 3 µM. In test [5], this compound showed an inhibition of 82%.

Turning to `N#Cc1cc(F)cc(-c2ccc3c(c2)C(c2ccco2)(c2ccco2)OCC(=O)N3)c1`, the outcome in test [1] was inactive. The Selectivity ratio in test [2], in test [3], in test [6] and in test [7] was over 100 in each case. This compound also showed an IC50 in test [4] of over 3 µM. Also, the inhibition in test [5] stood at 60%.
